Bioassay records from PubChem BioAssay.
This excerpt belongs to a sample that is enriched for hits.
RORa inhibitor: inhibitors of orphan receptor RORA, primary screen, cell-based, luminescence | hit rate 0.43% among 65,000 | inhibition, % at 10 µM | AID 561, 2006 | CHO-K1 Gal4-RORA LBD luciferase reporter;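 active means inhibition above the mean of all tested compounds plus 3 SD, cut at about 52% in these data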;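 further: 0% = RORA-transfected cells with DMSO and 100% = mock-transfected cells lacking RORA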
Target sequence (P35398 whole entry, looked up, the tested form may be a part): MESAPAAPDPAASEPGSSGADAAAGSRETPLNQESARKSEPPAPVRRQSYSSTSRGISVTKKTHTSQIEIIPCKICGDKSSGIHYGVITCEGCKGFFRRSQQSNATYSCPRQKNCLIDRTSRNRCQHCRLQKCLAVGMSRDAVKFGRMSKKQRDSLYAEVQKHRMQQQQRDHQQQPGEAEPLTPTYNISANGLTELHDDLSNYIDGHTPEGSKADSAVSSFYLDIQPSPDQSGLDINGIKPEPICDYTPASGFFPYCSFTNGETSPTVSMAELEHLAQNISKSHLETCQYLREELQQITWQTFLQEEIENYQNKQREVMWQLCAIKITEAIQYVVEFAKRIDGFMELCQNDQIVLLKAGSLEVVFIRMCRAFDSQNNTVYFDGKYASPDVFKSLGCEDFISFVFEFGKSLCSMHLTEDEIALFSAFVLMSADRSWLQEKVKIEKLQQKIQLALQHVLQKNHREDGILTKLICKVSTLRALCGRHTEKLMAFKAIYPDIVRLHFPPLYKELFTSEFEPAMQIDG
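Test system – CHO-K1 Gal4-RORA LBD luciferase reporter cells · Schedule – 20 h at 37 °C · Signal – luminescence from basal luciferase reporter expression · Measure – percent inhibition of basal reporter luminescence, control-normalized · Control set – -RORA mock-transfected DMSO wells 100%, +RORA DMSO wells 0%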
* marks the source's active call; other numbers are inactive results.

SMILES | RORa inhibitor
O=S(=O)(NCC(c1cccnc1)N1CCN(Cc2ccccc2)CC1)c1ccccc1 (stereo not drawn) | -4.1
COC(=O)Cn1ncn2c(cc3oc(C)cc32)c1=O | -33.6
CCOc1ccc(-c2cc(CCCC(=O)NCc3ccco3)no2)cc1 | 58.5*
CC1CCN(C(=O)CN2C(=O)c3ccccc3S2(=O)=O)CC1 | -26.3
Brc1cccc(-c2nnc(-c3ccccc3)o2)c1 | -39.1
Cn1c(=O)[nH]c(=O)c2c1nc(Sc1nc3ccccc3s1)n2Cc1ccccc1 | -4.1
COc1cc(-c2nnc(SCC(=O)N(Cc3ccccc3)C(C)(C)C)o2)cc(OC)c1OC | -14.1
O=C(NCC1CCCO1)C1CC(=O)N(C2CCCCCC2)C1 (stereo not drawn) | -12.0
COc1ccc(C(O)P(=O)(O)CCc2ccccc2)cc1 (stereo not drawn) | -52.3
COc1ccccc1CNC(=O)C(C)NS(=O)(=O)c1ccc(C)cc1 (stereo not drawn) | 34.2
CCc1ccc(-c2nc(CN3CCCC(C(=O)NCCc4ccc(OC)c(OC)c4)C3)c(C)o2)cc1 (stereo not drawn) | -10.8
CN(C)CCN1C(=O)C(=O)/C(=C(/O)c2ccc(F)cc2)C1c1ccccc1 (stereo not drawn) | -23.5
CC1CCN(c2ccc(C(=O)O)cc2N)CC1 | 13.6
Cc1nc2nc(COc3ccccc3)[nH]n2c(=O)c1Cl | 26.2
Cc1ccc(CS(=O)(=O)CCC(=O)NCCCN2CCCC2=O)cc1 | -2.7
Cc1ccccc1-n1c(=O)cc(N2CCN(C(=O)c3ccco3)CC2)[nH]c1=O | 3.1
Cn1nnc(NC(=O)c2cccc(OCc3ccccc3)c2)n1 | -54.2
Cc1cc(-c2ccccc2)nc(N2CCC(C(=O)NC(C)C)CC2)n1 | -66.6
CCOC(=O)N1CCN(C(=O)c2cccc(-n3c(=S)[nH]c4cc(Cl)ccc4c3=O)c2)CC1 | 0.4
Cc1ccc(-n2ncc3c(N4CCC(C(N)=O)CC4)ncnc32)c(C)c1 | 15.3
CCOc1cc(C(=O)CSc2nnc(CNc3ccc(Cl)cc3)o2)ccc1NC(=O)CC | 53.5*
COc1ccc(-c2nnc(SCC(=O)NC(C)C)n2CC2CCCO2)cc1OC (stereo not drawn) | -15.2
Cc1ccc(CC(CC(=O)O)C(=O)NC2CCCCC2)cc1 (stereo not drawn) | 10.8
O=C(Nc1ccc(S(=O)(=O)N2CCCC2)cc1)c1ccc(CN2CCOCC2)cc1 | 20.5
Nc1cccc(-c2nc3ccc(N)cc3s2)c1 | 56.7*
SMILES | RORa inhibitor
CC(=O)c1ccc(NC(=O)CSc2nnc(Cn3c(=O)sc4ccccc43)n2C)cc1 | -4.6
CCOC(=O)Cn1nnnc1CN(Cc1ccccc1)Cc1cc2cc(CC)ccc2[nH]c1=O | -58.2
CCOc1ccccc1CNc1ccc(N2CCOCC2)c(C(=O)O)c1 | -1.9
C/C(=C\C(=O)c1ccc(C)o1)Nc1ccc(C(=O)O)cc1C | -4.1
Cc1cc(NC(=O)COc2cccc3cccnc23)no1 | -14.1
FC(F)(F)C1CC(c2cccs2)Nc2ncnn21 (stereo not drawn) | 4.9
CCc1ccc(NC2=NC(C(=O)NC3CCCCC3)CC(=O)N2)cc1 (stereo not drawn) | 17.2
COc1ccc2cc(C3(C)NC(=O)N(CC(=O)NCc4ccco4)C3=O)ccc2c1 (stereo not drawn) | -1.3
Cc1cccc2cc(COC(=O)C(C)C)c(=O)[nH]c12 | 12.5
Cc1nn(-c2ccccc2)c(Cl)c1C(=O)N1CCN(c2ncnc3c2cnn3-c2ccccc2)CC1 | 37.2
O=C(CN1CCC(n2nnc3ccccc32)CC1)NCc1cccs1 | 7.6
COc1ccc(NC(=O)c2cc(-c3ccc(C)o3)nc3ccccc23)cc1OC | -53.0
COc1ccc(OCc2cccc(C(=O)O)c2)cc1 | 94.1*
CCOC(=O)c1cccc(NC(=O)C(NS(=O)(=O)c2ccc3c(c2)CCN3C(C)=O)C(C)C)c1 (stereo not drawn) | 20.7
CC(=O)CC1OC(=O)C(Br)=C1NCc1ccccc1 (stereo not drawn) | 62.8*
Cc1cc(/C=c2/sc3nc4ccccc4n3c2=O)c(C)n1-c1ccccn1 | 86.7*
COc1ccc(CCNS(=O)(=O)c2cn(C)c(=O)n(C)c2=O)cc1OC | 25.0
Cc1ccc(-n2ncc3c2ncn2c(C)nnc32)cc1C | -59.5
CC(C)CCn1nnnc1C(c1ccc(N(C)C)cc1)N1CCN(C(=O)c2ccco2)CC1 (stereo not drawn) | 21.7
CC1(C)CC(=O)C2=C(C1)Oc1nc3ccccc3cc1C2C(C#N)C#N (stereo not drawn) | 72.1*
c1ccc(-c2noc(-c3ccc4c(c3)OCO4)n2)nc1 | 77.5*
O=C(CC1Oc2ccccc2NC1=O)NCc1ccccc1 (stereo not drawn) | 3.7
Cn1c(=O)c2nc(Cl)n(Cc3ccc(Cl)cc3Cl)c2n(C)c1=O | 1.4
CCCN1C(=O)c2ccc(C(=O)Nc3cc(C)on3)cc2C1=O | 8.9
O=C(Cn1cnc2ccccc21)OCC(=O)N1CCc2ccccc2C1 | 10.2
SMILES | RORa inhibitor
O=C(CSc1nnnn1-c1ccccc1)NC(=O)Nc1ccc2c(c1)OCCO2 | -52.5
c1ccc(-c2onc3cc4c(cc23)OCCO4)cc1 | -74.3
CCCCn1c(SCC(=O)Nc2cc(NC(=O)c3ccco3)ccc2C)nc2ccccc2c1=O | 12.5
COc1ccc(NS(=O)(=O)c2cc(C(=O)O)ccc2C)cc1 | -3.7
CCOC(=O)Cc1csc(NC(=O)CCS(=O)(=O)Cc2ccccc2)n1 | -1.9
CCOC(=O)N1CCC(N2Cc3cccc(C(=O)N4CC(C)CC(C)C4)c3C2=O)CC1 (stereo not drawn) | 12.0
CC(=O)c1cccc(-n2nnnc2SCC(=O)Nc2ccccc2N2CCCCC2)c1 | -14.1
CCOC(=O)c1c(C)[nH]c(C)c1C(=O)CSc1nnc(-c2ccncc2)n1C | 4.6
c1ccc2c(c1)Cc1cc(CN3CCOCC3)ccc1-2 | -67.7
CCOc1ccc2oc(-c3ccccc3)c(C(=O)O)c2c1 | -3.8
CCC(C)c1cc(S(=O)(=O)N2CCOCC2)ccc1OC (stereo not drawn) | 11.3
c1ccn2c(CNc3ncnc4sccc34)nnc2c1 | -1.7
O=C(Nc1ccon1)c1cccc(C(F)(F)F)c1 | 17.3
Cc1cc(NC(=O)CCCOc2ccc(Cl)cc2Cl)no1 | 5.6
CCCCNC(=O)c1cc(-c2ccc(OC)cc2)on1 | -59.0
COC(=O)c1cccc2c1-c1ccccc1/C2=N/O | 8.0
O=C1/C(=C/Nc2ccc3c(c2)OCO3)CCc2ccccc21 | 72.4*
Nc1nc2ccc(Oc3ccccc3)cc2s1 | -32.7
CCOCCn1c(CN(Cc2ccccc2)Cc2ccccc2)nc2c1c(=O)n(C)c(=O)n2C | -2.1
CN1CCN(C(=O)c2ccc(COc3ccc(Cl)cc3Cl)cc2)CC1 | -4.2
Cn1c(-c2ccc3c(c2)OCO3)cnc1NC(=O)CCC(=O)NCCc1ccccc1 | 23.8
O=S1(=O)Nc2c(ccc3cccnc23)-c2ccccc21 | 73.9*
c1csc(CCNc2ncnc3sc4c(c23)CCC4)c1 | 71.7*
CCOc1ccc2oc(-c3ccccc3)c(C(=O)N3CCN(CCO)CC3)c2c1 | 8.6
Cc1ccc(-c2nnc(Nc3ccccc3)o2)cc1 | 60.6*
SMILES | RORa inhibitor
CCOC(=O)N1CCC(NC(=O)C2CCCN(Cc3nc(-c4cccc(Cl)c4)oc3C)C2)CC1 (stereo not drawn) | 63.3*
COc1ccccc1NC(=O)COC(=O)CNC(=O)c1ccc(OC)c(OC)c1 | 7.9
O=C(O)c1cccc(S(=O)(=O)N2CCOCC2)c1 | 21.7
CC(=O)N1CCn2c3c(c(=O)c4cc(C)ccc42)CCC31 (stereo not drawn) | -1.7
Fc1ccc(-c2nnc(NC3=NCCCCC3)o2)cc1 | 73.2*
CN(C)c1nc(N)nc(Cn2ccnc2)n1 | 21.2
